The source of these data is ChEMBL document CHEMBL1138265, “In vivo anti-Chagas vinylthio-, vinylsulfinyl-, and vinylsulfonylbenzofuroxan derivatives” (J Med Chem, 2007).

As a reminder, the inhibition is the share of the control response that was lost under treatment. A higher inhibition goes with strong suppression. The IC50 is the concentration that inhibits the measured activity by half. A lower IC50 goes with inhibition by little substance.

Structures are written as SMILES. Calls of active or inactive are those of the source. The calls are words filed in the database; no cut-off is given here.

The target in series [1] is Cruzipain (Trypanosoma cruzi) (UniProt P25779). The experiment in a line: Inhibition of Trypanosoma cruzi Tulahuen 2 cruzipain at 100 uM. The procedure, abridged: (§1)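 Cruzipain purified from Tulahuen 2 epimastigotes by ConA-Sepharose affinity chromatography. Assayed in 50 mM Tris-acetate pH 8.0 with 0.3 mM Bz-Pro-Phe-Arg-pNA and 10 mM β-mercaptoethanol, A410 followed at 30 °C. Inhibitors added in DMSO, controls with matching DMSO, E-64 as reference. Tested at 10-100 µM; means of at least two measurements.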

The target of series [2] is Trypanothione reductase (Trypanosoma cruzi) (UniProt P28593). Nature of the series: Inhibition of Trypanosoma cruzi trypanothione reductase assessed as volume activity per minute at 100 uM.
For series [3] the target is unchanged. Nature of the series: Inhibition of Trypanosoma cruzi trypanothione reductase assessed as volume activity per min at 100 uM in presence of NADPH. The procedure, abridged: (§2)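 Time-dependent inactivation: 170 mU recombinant TR incubated at 25 °C in 40 mM HEPES, 1 mM EDTA, pH 7.5 with 100 µM inhibitor, with or without 160 µM NADPH, for 0-24 h. Aliquots diluted 200-fold and residual activity measured in the standard NADPH/TS2 assay at 340 nm. Controls: TR plus NADPH with DMSO, and TR plus inhibitor.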

Series [4] has the same target. Nature of the series: Inhibition of Trypanosoma cruzi trypanothione reductase assessed as volume activity per min at 100 uM after 1 hr. Summed up:
as §2

Series [5] shares this target. The experiment in a line: Inhibition of Trypanosoma cruzi trypanothione reductase assessed as volume activity per min at 100 uM in presence of NADPH after 1 hr. The procedure, abridged:
as §2

The test system of series [6] is Trypanosoma cruzi. Nature of the series: Antitrypanosomal activity against Trypanosoma cruzi Tulahuen 2. Type of series: functional, organism-based. Summed up: (§3)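 Epimastigotes from 5-day stationary culture inoculated at 1 × 10^6 cells/mL into medium with compound added from DMSO stock (final DMSO ≤0.4%; control 0.4% DMSO, no compound). Growth followed by A600; % inhibition from day 0 and day 5 absorbance versus control. IC50 = concentration reducing the day-5 absorbance ratio to 50%. Single-dose screen at 25 µM. Means of three experiments.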

Series [7] relates to Trypanosoma cruzi. The experiment in a line: Antitrypanosomal activity against Trypanosoma cruzi CL Brener. The class given is functional, organism-based. Summed up: as §3
Series [8] deals with Trypanosoma cruzi. The experiment in a line: Antitrypanosomal activity against Trypanosoma cruzi Y. The class given is functional, organism-based. The procedure, abridged:
as §3

For series [9], the system named is THP-1. Nature of the series: Cytotoxicity against human THP1 cells after 48 hrs. Type of series: cell-based. As to conditions: THP-1, 48 h. Summed up:
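THP-1 human macrophages in RPMI 1640 with 20% heat-inactivated FCS, left to attach 48 h at 37 °C, 5% CO2. Exposed to compounds at 25-1000 µM for 48 h, washed, then MTT 0.4 mg/mL for 3 h. Formazan dissolved in DMSO and read at OD595; % cytotoxicity corrected for compound-in-medium blanks. Triplicates per concentration, six growth controls; mean of two experiments.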

A short description of series [10]: Selectivity index, ratio of IC50 for human THP1 cells to IC50 for Trypanosoma cruzi Tulahuen 2. Type of series: functional, THP-1.
Series [11] in a line: Selectivity index, ratio of IC50 for human THP1 cells to IC50 for Trypanosoma cruzi CL Brener. The class given is functional, THP-1.
Series [12] in a line: Selectivity index, ratio of IC50 for human THP1 cells to IC50 for Trypanosoma cruzi Y. Type of series: functional, THP-1.
Series [13] has as its target Cruzipain (Trypanosoma cruzi) (UniProt P25779). The experiment in a line: Inhibition of Trypanosoma cruzi Tulahuen 2 cruzipain at 10 uM. Summed up: as §1
For series [14] the target is unchanged. The experiment in a line: Inhibition of Trypanosoma cruzi Tulahuen 2 cruzipain at 20 uM. Summed up: as §1
The target is the same in series [15]. The experiment in a line: Inhibition of Trypanosoma cruzi Tulahuen 2 cruzipain at 50 uM. Summed up: as §1
Series [16] concerns the target Trypanothione reductase (Trypanosoma cruzi) (UniProt P28593). The experiment in a line: Inhibition of Trypanosoma cruzi trypanothione reductase assessed as volume activity per min at 100 uM after 24 hrs. The procedure, abridged:
as §2

Series [17] shares this target. Nature of the series: Inhibition of Trypanosoma cruzi trypanothione reductase assessed as volume activity per min at 100 uM in presence of NADPH after 24 hrs. Summed up: as §2
Series [18] has the same target. The experiment in a line: Inhibition of Trypanosoma cruzi trypanothione reductase assessed as volume activity per min at 100 uM after 3 hrs. Summed up:
as §2

The test system of series [19] is Mus musculus. Nature of the series: Toxicity in Trypanosoma cruzi Tulahuen 2 infected Swiss mouse model of Chagas disease at 60 mg/kg, po. As to conditions: in vivo.
In series [20] the test system is Trypanosoma cruzi. The experiment in a line: Antitrypanosomal activity against Trypanosoma cruzi Tulahuen 2 infected Swiss mouse model of Chagas disease at 60 mg/kg, po after 41 days post infection.
The subject of series [21] is Trypanosoma cruzi. Nature of the series: Antitrypanosomal activity against Trypanosoma cruzi Tulahuen 2 infected Swiss mouse model of Chagas disease at 60 mg/kg, po after 35 days post infection.

Sequence of Cruzipain (Trypanosoma cruzi) (P25779 123-467 limits assumed): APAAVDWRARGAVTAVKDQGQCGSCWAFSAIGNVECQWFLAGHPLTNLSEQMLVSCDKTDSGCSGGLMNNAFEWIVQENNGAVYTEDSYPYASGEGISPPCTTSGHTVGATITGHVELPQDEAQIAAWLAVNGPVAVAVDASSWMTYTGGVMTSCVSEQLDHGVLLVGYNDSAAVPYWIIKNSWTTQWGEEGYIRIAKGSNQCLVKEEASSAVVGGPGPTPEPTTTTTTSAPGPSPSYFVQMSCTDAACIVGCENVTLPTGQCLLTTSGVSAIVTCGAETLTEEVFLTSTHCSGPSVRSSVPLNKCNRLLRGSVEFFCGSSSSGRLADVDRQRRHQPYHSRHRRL
Sequence of Trypanothione reductase (Trypanosoma cruzi) (P28593 whole entry, looked up): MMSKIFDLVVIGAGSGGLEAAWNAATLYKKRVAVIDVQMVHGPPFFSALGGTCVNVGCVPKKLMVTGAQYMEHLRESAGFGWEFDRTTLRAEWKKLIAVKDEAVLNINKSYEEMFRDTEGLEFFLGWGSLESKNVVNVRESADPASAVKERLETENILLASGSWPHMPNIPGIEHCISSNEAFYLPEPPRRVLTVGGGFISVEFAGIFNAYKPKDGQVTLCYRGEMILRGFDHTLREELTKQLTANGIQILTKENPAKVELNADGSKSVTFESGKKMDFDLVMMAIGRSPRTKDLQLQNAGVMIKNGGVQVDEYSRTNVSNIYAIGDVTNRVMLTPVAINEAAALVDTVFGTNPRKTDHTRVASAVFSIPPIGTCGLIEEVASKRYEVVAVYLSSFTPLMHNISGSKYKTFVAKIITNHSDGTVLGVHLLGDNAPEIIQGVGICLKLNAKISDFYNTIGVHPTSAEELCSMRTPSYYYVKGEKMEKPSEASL

With `[O-][n+]1onc2cc(/C=C\[S+]([O-])c3ccccc3)ccc21` (stereo unspecified), the inhibition in [1] was 3%; in [13] it was 0%; in series [14], 23%; in series [15], 8%. Moreover, the deltaA in [2] stood at 0.101; in [3], 0.107; in series [4] it was 0.107; in series [5] it was 0.107; in series [16] it was 0.108; in series [17], 0.081. The deltaA in series [18] came out at 0.09. Further, the IC50 in [6] worked out at 0.7 µM; in series [7], 5 µM; in series [8], 1.5 µM; in series [9], 105 µM. The “Ratio IC50” value in series [10] was determined as 150; in series [11] it was 21; in series [12] it was 70. In series [19], the Activity entry was “Non-toxic”. Further, the outcome in [20] and in [21] was Active.
